According to ChEMBL document CHEMBL1671641, “1,5-benzodiazepines, a novel class of hepatitis C virus polymerase nonnucleoside inhibitors” (Antimicrob Agents Chemother, 2008):
pEC50, pIC50: −log10 of the molar value.

Legend:
[1] = Cytotoxicity against CMV-Luc transfected human HuH7 cells after 5 days; format: cell-based, Huh-7; settings: huh-7, 120 h, 120 h
[2] = Cytotoxicity against human HuH7 cells after 5 days by resazurin assay; format: cell-based, Huh-7; settings: huh-7, 120 h, 120 h
Outline: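 Subconfluent HCV 1b subgenomic replicon cells, 500 per well and grown without G418, were incubated for 5 days with eight serial fourfold compound dilutions. Viability was read by resazurin. Values are means ± SD from two to eight independent experiments in quadruplicate.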

MT4 [3] = assay: Cytotoxicity against LTR-Luc transfected human MT4 cells […] after 3 days by ATPLite assay; format: cell-based; settings: mt4, 72 h, 72 h
HepG2 = assay: Cytotoxicity against human HepG2 cells after 72 hrs by resazurin assay; format: cell-based; settings: hepg2, 72 h, 72 h
Outline: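 Cells were tested against eight serial fourfold dilutions for 72 h, at 3,000 cells/well for HEK293T and 4,000 cells/well for HepG2. Viability was read by resazurin staining. Values are means ± SD from two to eight independent experiments in quadruplicate.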

Hepatitis C virus [4] = assay: Inhibition of Hepatitis C virus 1b J4 recombinant NS5B Cdelta 21 RNA dependent RNA polymerase overexpressed in Escherichia coli BL21 (DE3) by RdRp primer-dependent transcription assay; parameters: species or system Hepatitis C virus subtype 1b
Hepatitis C virus [5] = assay: Antiviral activity against Hepatitis C virus 1b infected in human HuH7 cells assessed as inhibition of viral replication after 3 days by luciferase reporter assay; format: functional, organism-based, Hepacivirus hominis, genotype 1b, Huh-7; settings: huh-7
Outline: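 HCV 1b subgenomic luciferase reporter replicon (clone ET) cells, 2,500 per well, were exposed to a nine-point 1/4 dilution series for 3 days. Replication was read as luciferase activity. Values are means ± SD from 2 to 23 independent experiments run in quadruplicate.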

MT4 [6] = assay: Cytotoxicity against human MT4 cells after 3 days by ATPLite assay; format: cell-based; settings: mt4, 72 h, 72 h
Outline: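 MT4 cells, 5,000 per well, were incubated 3 days at 37°C with eight serial fourfold compound dilutions. Cytotoxicity was read as intracellular ATP by ATPlite 1step luminescence. Values are means ± SD from two to eight independent experiments in quadruplicate.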

Hepatitis C virus [7] = assay: Inhibition of Hepatitis C virus 1b J4 recombinant NS5B Cdelta 21 RNA dependent RNA polymerase overexpressed in Escherichia coli BL21 (DE3) assessed as [alpha-33P]UTP incorporation by RdRp primer-independent transcription assay; parameters: species or system Hepatitis C virus subtype 1b
Outline: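 De novo (primer-independent) RdRp assay: 190 nM NS5BΔ21 (1b J4) with 86 nM HCV 3′ UTR template RNA, 0.5 mM each ATP/GTP/CTP, 10 μM UTP plus [α-³³P]UTP, in 20 mM Tris-HCl pH 7.5, 1 mM DTT, 5 mM MgCl₂, 20 mM NaCl. Incubated 2 h at room temperature, stopped with EDTA/tRNA, TCA-precipitated on filters, and scintillation-counted. Quadruplicate.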

Hepatitis C virus [8] = assay: Antiviral activity against Hepatitis C virus infected in cells assessed as log reduction in viral RNA level from baseline at 4500 mg administered BID for 14 days by Replicon Assays; format: functional, Hepacivirus hominis
Hepatitis C virus [9] = assay: Antiviral activity against Hepatitis C virus infected in cells assessed as log reduction in viral RNA level at 800 mg administered BID for 10 days; format: functional, Hepacivirus hominis

`CC(=O)N1c2cccc(O)c2NC2=C(C(=O)CC(C)(C)C2)C1c1ccc(OCc2ccccc2)cc1Cl` (single isomer, unassigned; 7b) showed a CC50 [1] of 10.1 µM, a CC50 [2] of 23.8 µM and a CC50 (MT4 [3]) of 14.4 µM. The CC50 (HepG2) was over 25 µM, the pIC50 (Hepatitis C virus [4]) was 4.90 and the pEC50 (Hepatitis C virus [5]) was 5.68. It also gave a CC50 (MT4 [6]) of 38.4 µM and a pIC50 (Hepatitis C virus [7]) of 4.73.

For `[N-]=[N+]=N[C@]1(CO)O[C@@H](n2ccc(N)nc2=O)[C@H](O)[C@@H]1O` [4'-AZIDOCYTIDINE], the FC (Hepatitis C virus [8]) was 3.7.

`CC1CCC(C(=O)N(c2cc(-c3ccccc3)sc2C(=O)[O-])C2CCC(O)CC2)CC1.[Na+]` (stereo not given) [VCH-759] showed an FC (Hepatitis C virus [9]) of 2.5.
